In general, GI50 refers to the concentration at which growth is held to half of that of the control. The inhibition is the drop in the measured response relative to a control, in per cent. In general, IC50 refers to the concentration at which inhibition is half-maximal.

Molecules are shown by their SMILES. Bounds are passed on as bounds.

Results on four compounds are retold here after PMC8811894 (ACS Omega, 2022).

Data set [1] relates to T-47D human breast carcinoma cells. The data set can be described thus: Click-iT-EdU Alexa Fluor 488 cell proliferation assay. In kind it is cell-based. As to conditions: for GI50: Homo sapiens, T47D, 72 h, read-out: DNA synthesis inhibition, GI50. In outline: (§1)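 Cells were seeded at 800/well in medium with 10% FBS under 5% CO2. HCT-116 grew in McCoy's 5a and T-47D in RPMI-1640 + insulin 0.2 Units/mL. Test compound came from DMSO stocks, with tubercidin as positive control. After 72 h, EdU was added for 2.5 h at 37 °C. Cells were fixed in 4% paraformaldehyde (30 min, RT) and stained with Hoechst 33342. Click-iT Alexa Fluor 488 reaction ran 1 h at RT in the dark. Plates were read by high-content imaging; value from sigmoidal fit.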

Data set [2] concerns MDA-MB-435. Description: NCI60 SRB screen. In kind it is cell-based. As to conditions: Homo sapiens, MDA-MB-435, read-out: growth inhibition. In outline: (§2)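 Tested on the 60-line human cancer panel by sulforhodamine B assay. The dye binds cell protein under mildly acidic conditions and is extracted with basic medium; bound dye is taken as a proxy for cell mass. A single-dose test at 10 μM gives % growth inhibition; a five-dose test gives GI50.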

Data set [3] concerns HCT-116 human colon epithelial colorectal carcinoma cells. Description: Click-iT-EdU Alexa Fluor 488 cell proliferation assay. It counts as cell-based. The following applies: Homo sapiens, HCT-116, 72 h, read-out: DNA synthesis inhibition, GI50. In short, it runs like this:
as §1

Data set [4] shares this test system. Description: MTT cell toxicity assay. As to conditions: Homo sapiens, HCT-116, 72 h, read-out: cancer cell growth inhibition, GI50. It counts as cell-based. In short, it runs like this: (§3)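 Cells were seeded at 5 × 10^3/well in medium with 10% FBS and kept at 37 °C, 5% CO2. Media: DMEM for A549 and A375; EMEM for DU145; F-12K for PC-3; McCoy's 5a for HCT-116 and SK-OV-3; RPMI-1640 + insulin 0.2 Units/mL for T-47D. Test compound came from DMSO stocks, with tubercidin as positive control. MTT at 0.5 mg/mL final was added for 2–3 h at 37 °C, then absorbance read at 570 nm. Three repeats; GI50 from sigmoidal fit.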
(Tetrazolium dyes change colour on reduction, which living cells bring about.)

Data set [5] has as its system A375 human skin epithelial malignant melanoma cells. Description: MTT cell toxicity assay. It counts as cell-based. The following applies: Homo sapiens, A-375, 72 h, read-out: cancer cell growth inhibition, GI50. In outline:
as §3

Data set [6] has as its system PC-3 human prostate epithelial adenocarcinoma grade IV cells. Description: MTT cell toxicity assay. In kind it is cell-based. The following applies: Homo sapiens, 72 h, read-out: cancer cell growth inhibition, GI50. In short, it runs like this: as §3
The subject of data set [7] is panel of 60 human cancer cell lines. Description: NCI60 screen, SRB assay, panel mean. In kind it is cell-based. As to conditions: single-dose inhibition of cell growth at 10 μM. In outline:
as §2

The subject of data set [8] is T-47D human breast carcinoma cells. Description: MTT cell toxicity assay. It counts as cell-based. The following applies: for GI50: Homo sapiens, T47D, 72 h, read-out: cancer cell growth inhibition, GI50. In outline: as §3
The test system of data set [9] is SK-OV-3 human ovary ascites epithelial adenocarcinoma cells. The data set can be described thus: MTT cell toxicity assay. As to conditions: Homo sapiens, SK-OV-3, 72 h, read-out: cancer cell growth inhibition, GI50. In kind it is cell-based. In short, it runs like this:
as §3

The test system of data set [10] is A498. The data set can be described thus: NCI60 SRB screen. It counts as cell-based. The following applies: Homo sapiens, A498, read-out: growth inhibition. In short, it runs like this: as §2
Data set [11] has as its system DU145 human prostate epithelial carcinoma cells. The data set can be described thus: MTT cell toxicity assay. In kind it is cell-based. As to conditions: Homo sapiens, DU-145, 72 h, read-out: cancer cell growth inhibition, GI50. In outline: as §3
The subject of data set [12] is A549 human lung epithelial carcinoma cells. Description: MTT cell toxicity assay. In kind it is cell-based. As to conditions: Homo sapiens, A549, 72 h, read-out: cancer cell growth inhibition, GI50. In outline: as §3
Data set [13] relates to MCF-7 human breast carcinoma cells. The following applies: ref [30]; cited from earlier work.
Data set [14] deals with Caco-2 colon adenocarcinoma cells. The following applies: read-out: IC50, growth suppression; 24 h treatment; ref [9]; cited from earlier work.
Data set [15] deals with panel of 60 human cancer cell lines. As to conditions: read-out: NCI60 screen mean GI50; SRB assay; ref NCI60 screen data, NSC 115712; cited from earlier work. On the technique in general: Sulforhodamine B stains cellular protein and so reports cell mass.

On to `COc1cc(CCC[P+](c2ccccc2)(c2ccccc2)c2ccccc2)c(OC)c(OC)c1OC.[I-]` [7d, [3-(2,3,4,5-Tetramethoxyphenyl)propyl](triphenyl)phosphonium Iodide], for which the GI50 in data set [1] was 613 ± 25 nM; in data set [3] it was 681 ± 90 nM; in data set [4], 218 ± 24 nM; in data set [5] it was 2350 ± 240 nM; in [6] it was 3880 ± 550 nM; in data set [8], 500 ± 70 nM. Besides, the 50% growth inhibitory concentration (GI50) was 21600 ± 1530 nM in data set [9], 8130 ± 150 nM in data set [11] and 17900 ± 360 nM in data set [12]. For the same compound, the “times more potent than PrTPP” value in data set [1] (T-47D, Click-iT-EdU test) was found to be 5.6 times; in [8] (T-47D, MTT test), 4.8 times. For the same compound, the inhibition at 10 µM in data set [2] and in [10] was about 100% each time. Further, in data set [7], the “NCI60 screen mean GI, %” value amounted to 32.9%.
For the compound `CCCCCCCCCCCC[P+](c1ccccc1)(c1ccccc1)c1ccccc1` [dodecyl-TPP], the concentration exhibiting cytotoxicity in data set [13] is reported as 250 nM.
For the compound `C=CCc1cc(OC)c2c(c1)OCO2` [1c, myristicin], the GI50 in data set [1] was over 250000 nM; in [3] it was over 250000 nM; in [4], over 250000 nM; in data set [5], over 250000 nM; in data set [6] it was over 250000 nM; in [8] it was 113000 ± 12400 nM. The 50% growth inhibitory concentration (GI50) in data set [9], in data set [11] and in data set [12] was over 250000 nM each time. Also, the IC50 in data set [14] was 760000 nM.
Take `Nc1ncnc2c1ccn2[C@@H]1O[C@H](CO)[C@@H](O)[C@H]1O` [tubercidin, Tubercidin, reference compound]: the GI50 stood at 44 ± 6 nM in [1]; 30.7 ± 2 nM in [3]; 80 ± 4 nM in data set [4]; 43 ± 4 nM in data set [5]; 76 ± 1 nM in data set [6]; 13 ± 1 nM in data set [8]. The 50% growth inhibitory concentration (GI50) was 131 ± 2 nM in data set [9], 331 nM in [15], 256 ± 90 nM in [11] and 44 ± 3 nM in data set [12].
